Legend:
[1] = tested on: Liver; assay: Drug uptake in overnight fasted Sprague-Dawley rat liver at 0.7 to 1.4 MBq, iv preincubated with POCA for 2 hrs before compound administration measured at 30 mins post treatment; assay type: ADME, organism-based; conditions: in vivo, 0.5 h
Outline: (§1)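 Female rats fasted overnight, under isoflurane (3.5% induction, 1.5% maintenance). 18F-labelled tracer formulated in 0.5–1.0% BSA/saline, injected via tail vein. Tissues harvested at 30 or 120 min, weighed, gamma-counted, decay-corrected. Uptake expressed as % dose kg/g, i.e. tissue CPM × body wt (kg) × 100 / (tissue wt (g) × dose CPM). POCA groups received 30 mg/kg i.p. 2 h before tracer. n = 5–6.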

[2] = tested on: Liver; assay: Biodistribution in overnight fasted Sprague-Dawley rat liver organic fraction at 0.7 to 1.4 MBq, iv at 30 mins by Folch-type extraction method; assay type: ADME, organism-based; conditions: in vivo, 0.5 h
Outline: (§2)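 Female Sprague-Dawley rats, fasted overnight, under isoflurane (3.5% induction, 1.5% maintenance). [18F] tracer in 0.5–1.0% BSA/saline was given by tail vein. POCA group: 30 mg/kg i.p. 120 min before tracer. About 0.5 g tissue was homogenized and sonicated in chloroform/methanol (2:1) at 0 °C, then 40% urea and 5% H2SO4 were added and spun 10 min at 1,800 g. Aqueous, organic and pellet fractions were counted as % of total.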

[3] = tested on: Bone; assay: Drug uptake in overnight fasted Sprague-Dawley rat bone at 0.7 to 1.4 MBq, iv at 120 mins; assay type: ADME, organism-based, Bone element; conditions: in vivo, 2 h
Outline: (§3)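 Overnight-fasted female Sprague-Dawley rats under isoflurane received the [18F] tracer in 0.5–1.0% BSA/saline by tail vein. POCA group: 30 mg/kg i.p. 2 h before tracer. Tissues were excised at 30 or 120 min, weighed and gamma-counted with decay correction. Uptake = % dose kg/g, i.e. CPM tissue × body wt (kg) × 100 / (tissue wt (g) × CPM dose). n = 5–6.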

[4] = tested on: Heart; assay: Drug uptake in overnight fasted Sprague-Dawley rat heart at 9 to 11 MBq, iv at 5 mins by microPET analysis; assay type: ADME, organism-based; conditions: in vivo
Outline: (§4)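 Female rats fasted overnight, under isoflurane. 18F-labelled tracer (9–11 MBq) given into a tail vein. Dynamic PET acquisition over the upper thorax for 50 min, then a static whole-body scan 55–115 min post-injection. 2–5 rats per tracer.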

[5] = tested on: Muscle tissue; assay: Biodistribution in overnight fasted Sprague-Dawley rat muscle pellet fraction at 0.7 to 1.4 MBq, iv at 30 mins by Folch-type extraction method; assay type: ADME, organism-based; conditions: in vivo, 0.5 h; outline: as §2
[6] = tested on: Liver; assay: Biodistribution in overnight fasted Sprague-Dawley rat liver organic fraction at 0.7 to 1.4 MBq, iv at 120 mins by Folch-type extraction method; assay type: ADME, organism-based; conditions: in vivo, 2 h; outline: as §2
[7] = tested on: Kidney; assay: Drug uptake in overnight fasted Sprague-Dawley rat kidney at 0.7 to 1.4 MBq, iv at 120 mins; assay type: ADME, organism-based; conditions: in vivo, 2 h; outline: as §1
[8] = tested on: Bone; assay: Drug uptake in overnight fasted Sprague-Dawley rat bone at 0.7 to 1.4 MBq, iv preincubated with POCA for 2 hrs before compound administration measured at 120 mins post treatment; assay type: ADME, organism-based, Bone element; conditions: in vivo; outline: as §3
[9] = tested on: Liver; assay: Drug uptake in overnight fasted Sprague-Dawley rat liver at 0.7 to 1.4 MBq, iv at 30 mins; assay type: ADME, organism-based; conditions: in vivo, 0.5 h; outline: as §1
[10] = tested on: Liver; assay: Biodistribution in overnight fasted Sprague-Dawley rat liver pellet fraction at 0.7 to 1.4 MBq, iv at 30 mins by Folch-type extraction method; assay type: ADME, organism-based; conditions: in vivo, 0.5 h; outline: as §2
[11] = tested on: Kidney; assay: Drug uptake in overnight fasted Sprague-Dawley rat kidney at 0.7 to 1.4 MBq, iv preincubated with POCA for 2 hrs before compound administration measured at 120 mins post treatment; assay type: ADME, organism-based; conditions: in vivo; outline: as §1
[12] = tested on: Muscle tissue; assay: Biodistribution in overnight fasted Sprague-Dawley rat muscle aqueous fraction at 0.7 to 1.4 MBq, iv preincubated with POCA for 2 hrs before compound administration measured at 120 mins post treatment by Folch-type extraction method; assay type: ADME, organism-based; conditions: in vivo; outline: as §2
[13] = tested on: Liver; assay: Biodistribution in overnight fasted Sprague-Dawley rat liver aqueous fraction at 0.7 to 1.4 MBq, iv at 30 mins by Folch-type extraction method; assay type: ADME, organism-based; conditions: in vivo, 0.5 h; outline: as §2
[14] = tested on: Muscle tissue; assay: Drug uptake in overnight fasted Sprague-Dawley rat muscle at 0.7 to 1.4 MBq, iv at 30 mins; assay type: ADME, organism-based; conditions: in vivo, 0.5 h; outline: as §1
[15] = tested on: Liver; assay: Drug uptake in overnight fasted Sprague-Dawley rat liver at 0.7 to 1.4 MBq, iv at 120 mins; assay type: ADME, organism-based; conditions: in vivo, 2 h; outline: as §1
[16] = tested on: Heart; assay: Drug uptake in overnight fasted Sprague-Dawley rat heart at 0.7 to 1.4 MBq, iv at 120 mins; assay type: ADME, organism-based; conditions: in vivo, 2 h; outline: as §3
[17] = tested on: Liver; assay: Drug uptake in overnight fasted Sprague-Dawley rat liver at 0.7 to 1.4 MBq, iv preincubated with POCA for 2 hrs before compound administration measured at 120 mins post treatment; assay type: ADME, organism-based; conditions: in vivo; outline: as §1
[18] = tested on: Lung; assay: Drug uptake in overnight fasted Sprague-Dawley rat lung at 0.7 to 1.4 MBq, iv preincubated with POCA for 2 hrs before compound administration measured at 120 mins post treatment; assay type: ADME, organism-based; conditions: in vivo; outline: as §1
[19] = tested on: Heart; assay: Drug uptake in overnight fasted Sprague-Dawley rat heart at 0.7 to 1.4 MBq, iv preincubated with POCA for 2 hrs before compound administration measured at 30 mins post treatment; assay type: ADME, organism-based; conditions: in vivo, 0.5 h; outline: as §1
[20] = tested on: Lung; assay: Drug uptake in overnight fasted Sprague-Dawley rat lung at 0.7 to 1.4 MBq, iv at 120 mins; assay type: ADME, organism-based; conditions: in vivo, 2 h; outline: as §1
[21] = tested on: Liver; assay: Drug uptake in overnight fasted Sprague-Dawley rat liver at 9 to 11 MBq, iv at 5 mins by microPET analysis; assay type: ADME, organism-based; conditions: in vivo; outline: as §4
[22] = tested on: Heart; assay: Biodistribution in overnight fasted Sprague-Dawley rat heart organic fraction at 0.7 to 1.4 MBq, iv at 30 mins by Folch-type extraction method; assay type: ADME, organism-based; conditions: in vivo, 0.5 h; outline: as §2
[23] = tested on: Heart; assay: Biodistribution in overnight fasted Sprague-Dawley rat heart pellet fraction at 0.7 to 1.4 MBq, iv at 30 mins by Folch-type extraction method; assay type: ADME, organism-based; conditions: in vivo, 0.5 h; outline: as §2
[24] = tested on: Bone; assay: Drug uptake in overnight fasted Sprague-Dawley rat bone at 0.7 to 1.4 MBq, iv at 30 mins; assay type: ADME, organism-based, Bone element; conditions: in vivo, 0.5 h; outline: as §3
[25] = tested on: Muscle tissue; assay: Biodistribution in overnight fasted Sprague-Dawley rat muscle aqueous fraction at 0.7 to 1.4 MBq, iv preincubated with POCA for 2 hrs before compound administration measured at 30 mins post treatment by Folch-type extraction method; assay type: ADME, organism-based; conditions: in vivo, 0.5 h; outline: as §2
[26] = tested on: Lung; assay: Drug uptake in overnight fasted Sprague-Dawley rat lung at 0.7 to 1.4 MBq, iv at 30 mins; assay type: ADME, organism-based; conditions: in vivo, 0.5 h; outline: as §1
[27] = tested on: Bone; assay: Drug uptake in overnight fasted Sprague-Dawley rat bone at 0.7 to 1.4 MBq, iv preincubated with POCA for 2 hrs before compound administration measured at 30 mins post treatment; assay type: ADME, organism-based, Bone element; conditions: in vivo, 0.5 h; outline: as §3
[28] = tested on: Muscle tissue; assay: Biodistribution in overnight fasted Sprague-Dawley rat muscle organic fraction at 0.7 to 1.4 MBq, iv preincubated with POCA for 2 hrs before compound administration measured at 30 mins post treatment by Folch-type extraction method; assay type: ADME, organism-based; conditions: in vivo, 0.5 h; outline: as §2
[29] = tested on: Kidney; assay: Drug uptake in overnight fasted Sprague-Dawley rat kidney at 0.7 to 1.4 MBq, iv preincubated with POCA for 2 hrs before compound administration measured at 30 mins post treatment; assay type: ADME, organism-based; conditions: in vivo, 0.5 h; outline: as §1
[30] = tested on: Heart; assay: Biodistribution in overnight fasted Sprague-Dawley rat heart aqueous fraction at 0.7 to 1.4 MBq, iv at 120 mins by Folch-type extraction method; assay type: ADME, organism-based; conditions: in vivo, 2 h; outline: as §2
[31] = tested on: Muscle tissue; assay: Biodistribution in overnight fasted Sprague-Dawley rat muscle aqueous fraction at 0.7 to 1.4 MBq, iv at 30 mins by Folch-type extraction method; assay type: ADME, organism-based; conditions: in vivo, 0.5 h; outline: as §2

`O=C(O)CCSCCCCCCCCCCCC[18F]` gave a Drug uptake [1] of 0.6197 %IDKg/g, a Drug uptake [2] of 48.25% and a Drug uptake [3] of 0.3143 %IDKg/g. The Drug uptake [4] was “Active”, the Drug uptake [5] was 43.18% and the Drug uptake [6] was 31.39%. For the same molecule, the Drug uptake [7] was 0.1014 %IDKg/g, the Drug uptake [8] was 0.6549 %IDKg/g and the Drug uptake [9] was 0.899 %IDKg/g. For the same molecule, the Drug uptake [10] was 38.21%, the Drug uptake [11] was 0.1637 %IDKg/g and the Drug uptake [12] was 19.16%. For the same molecule, the Drug uptake [13] was 13.52%, the Drug uptake [14] was 0.031 %IDKg/g and the Drug uptake [15] was 0.47 %IDKg/g. For the same molecule, the Drug uptake [16] was 0.1069 %IDKg/g, the Drug uptake [17] was 0.4433 %IDKg/g and the Drug uptake [18] was 0.0472 %IDKg/g. For the same molecule, the Drug uptake [19] was 0.0792 %IDKg/g, the Drug uptake [20] was 0.0183 %IDKg/g and the Drug uptake [21] was “Active”. For the same molecule, the Drug uptake [22] was 38.56%, the Drug uptake [23] was 58.8% and the Drug uptake [24] was 0.235 %IDKg/g. For the same molecule, the Drug uptake [25] was 25.13%, the Drug uptake [26] was 0.099 %IDKg/g and the Drug uptake [27] was 0.179 %IDKg/g. For the same molecule, the Drug uptake [28] was 42.23%, the Drug uptake [29] was 0.2477 %IDKg/g and the Drug uptake [30] was 4.17%. The Drug uptake [31] was 23.24%.

`O=C(O)CCSCCCC/C=C\CCCCCCCC[18F]` gave a Drug uptake [1] of 0.8162 %IDKg/g, a Drug uptake [2] of 19.87% and a Drug uptake [3] of 0.461 %IDKg/g. The Drug uptake [4] was “Active”, the Drug uptake [5] was 59.12% and the Drug uptake [6] was 34.75%. The Drug uptake [7] was 0.1244 %IDKg/g, the Drug uptake [8] was 0.299 %IDKg/g and the Drug uptake [9] was 1.1847 %IDKg/g. It also gave a Drug uptake [10] of 71.69%, a Drug uptake [11] of 0.0611 %IDKg/g and a Drug uptake [12] of 11.37%. For the same molecule, the Drug uptake [13] was 8.43%, the Drug uptake [14] was 0.0201 %IDKg/g and the Drug uptake [15] was 0.8488 %IDKg/g. For the same molecule, the Drug uptake [16] was 0.8164 %IDKg/g, the Drug uptake [17] was 0.1666 %IDKg/g and the Drug uptake [18] was 0.0179 %IDKg/g. The Drug uptake [19] was 0.1155 %IDKg/g, the Drug uptake [20] was 0.0228 %IDKg/g and the Drug uptake [21] was “Active”. It also gave a Drug uptake [22] of 8.46%, a Drug uptake [23] of 88.67% and a Drug uptake [24] of 0.1531 %IDKg/g. The Drug uptake [25] was 24.06%, the Drug uptake [26] was 0.0496 %IDKg/g and the Drug uptake [27] was 0.1475 %IDKg/g. The Drug uptake [28] was 43.19%, the Drug uptake [29] was 0.1932 %IDKg/g and the Drug uptake [30] was 1.86%. The Drug uptake [31] was 18.79%.

Reference: ChEMBL document CHEMBL2177094, “Structure dependence of long-chain [18F]fluorothia fatty acids as myocardial fatty acid oxidation probes” (J Med Chem, 2012)
